In ChEMBL document CHEMBL4052613, “Structure-activity relationship studies of 1,7-diheteroarylhepta-1,4,6-trien-3-ones with two different terminal rings in prostate epithelial cell models” (Eur J Med Chem, 2017):
pIC50: −log10 of the molar value.

Columns and labels:
PC-3 [1] = experiment: Induction of apoptosis in human PC3 cells assessed as necrotic cells at 20 uM after 16 hrs by F2N12S orange and SYTOX green double staining based flow cytometry (reference value: 2 to 3%); format: functional
PC-3 [2] = experiment: Induction of apoptosis in human PC3 cells assessed as apoptotic cells at 40 uM after 16 hrs by F2N12S orange and SYTOX green double staining based flow cytometry (reference value: 2 to 3%); format: functional
PC-3 [3] = experiment: Induction of apoptosis in human PC3 cells assessed as apoptotic cells at 5 uM after 16 hrs by F2N12S orange and SYTOX green double staining based flow cytometry (reference value: 2 to 3%); format: functional
PC-3 [4] = experiment: Induction of apoptosis in human PC3 cells assessed as necrotic cells at 30 uM after 16 hrs by F2N12S orange and SYTOX green double staining based flow cytometry (reference value: 2 to 3%); format: functional
PC-3 [5] = experiment: Induction of apoptosis in human PC3 cells assessed as apoptotic cells at 10 uM after 16 hrs by F2N12S orange and SYTOX green double staining based flow cytometry (reference value: 2 to 3%); format: functional
PC-3 [6] = experiment: Induction of apoptosis in human PC3 cells assessed as necrotic cells at 5 uM after 16 hrs by F2N12S orange and SYTOX green double staining based flow cytometry (reference value: 2 to 3%); format: functional
PC-3 [7] = experiment: Induction of apoptosis in human PC3 cells assessed as viable cells at 5 uM after 16 hrs by F2N12S orange and SYTOX green double staining based flow cytometry (reference value: 95%); format: functional; settings: PC-3, 16 h, read-out: Activity
PC-3 [8] = experiment: Induction of apoptosis in human PC3 cells assessed as necrotic cells at 40 uM after 16 hrs by F2N12S orange and SYTOX green double staining based flow cytometry (reference value: 2 to 3%); format: functional
PC-3 [9] = experiment: Induction of apoptosis in human PC3 cells assessed as apoptotic cells at 30 uM after 16 hrs by F2N12S orange and SYTOX green double staining based flow cytometry (reference value: 2 to 3%); format: functional
PC-3 [10] = experiment: Induction of apoptosis in human PC3 cells assessed as necrotic cells at 10 uM after 16 hrs by F2N12S orange and SYTOX green double staining based flow cytometry (reference value: 2 to 3%); format: functional
PC-3 [11] = experiment: Induction of apoptosis in human PC3 cells assessed as viable cells at 40 uM after 16 hrs by F2N12S orange and SYTOX green double staining based flow cytometry (reference value: 95%); format: functional; settings: PC-3, 16 h, read-out: Activity
PC-3 [12] = experiment: Induction of apoptosis in human PC3 cells assessed as apoptotic cells at 20 uM after 16 hrs by F2N12S orange and SYTOX green double staining based flow cytometry (reference value: 2 to 3%); format: functional
PC-3 [13] = experiment: Induction of apoptosis in human PC3 cells assessed as viable cells at 10 uM after 16 hrs by F2N12S orange and SYTOX green double staining based flow cytometry (reference value: 95%); format: functional; settings: PC-3, 16 h, read-out: Activity
PC-3 [14] = experiment: Induction of apoptosis in human PC3 cells assessed as viable cells at 30 uM after 16 hrs by F2N12S orange and SYTOX green double staining based flow cytometry (reference value: 95%); format: functional; settings: PC-3, 16 h, read-out: Activity
PC-3 [15] = experiment: Induction of apoptosis in human PC3 cells assessed as viable cells at 20 uM after 16 hrs by F2N12S orange and SYTOX green double staining based flow cytometry (reference value: 95%); format: functional; settings: PC-3, 16 h, read-out: Activity
PWR-1E = experiment: Antiproliferative activity against human PWR-1E cells after 3 days by WST-1 assay; format: cell-based; settings: 72 h
In short: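 PWR-1E non-neoplastic prostate epithelial cells grown in keratinocyte serum-free medium with bovine pituitary extract and recombinant human EGF. WST-1 proliferation read-out after 3 days of exposure.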

Row | SMILES | Activity (PC-3 [1]) [%] | Activity (PC-3 [2]) [%] | Activity (PC-3 [3]) [%] | Activity (PC-3 [4]) [%] | Activity (PC-3 [5]) [%] | Activity (PC-3 [6]) [%] | viability at 5 µM (PC-3 [7]) [%] | Activity (PC-3 [8]) [%] | Activity (PC-3 [9]) [%] | Activity (PC-3 [10]) [%] | viability at 40 µM (PC-3 [11]) [%] | Activity (PC-3 [12]) [%] | viability at 10 µM (PC-3 [13]) [%] | viability at 30 µM (PC-3 [14]) [%] | viability at 20 µM (PC-3 [15]) [%] | pIC50 (PWR-1E)
1 | CN[C@@H]1C[C@H]2O[C@@](C)([C@@H]1OC)n1c3ccccc3c3c4c(c5c6ccccc6n2c5c31)C(=O)NC4 [STAUROSPORINE] | 8 | 60 | 9 | 8 | 10 | 4 | 87 | 9 | 47 | 6 | 31 | 24 | 84 | 46 | 68 | 
2 | COc1cc(/C=C/C(=O)CC(=O)/C=C/c2ccc(O)c(OC)c2)ccc1O [CURCUMIN] |  |  |  |  |  |  |  |  |  |  |  |  |  |  |  | 5.09
